High-throughput results (PubChem)
This is one part of a sample in which hits are shown more often than they occur.
XBP1 UPR activ = adaptive UPR (XBP1) activation; CHO-XBP1 luciferase reporter, IRE1-XBP1 UPR activation, luminescence; percent of tunicamycin response, DMSO as zero; activation, % at 20 µM; hit rate 0.33% among 330,000;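 active means versus positive control, 20 µM dose yields 30% or more activation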;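 further: 100% = tunicamycin at 10 µg/mL and 0% = DMSO only wells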
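incubation = overnight seeding at 37 °C, 6 h compound treatment at 37 °C | assay system = CHO-XBP1 cells stably carrying IRE1-XBP1-driven luciferase reporter | input = 1000 cells per well | detection = luciferase luminescence | dosing = single point, 20 µM final compound, 1% DMSO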
PvdQ acylase = blocks Pseudomonas aeruginosa PvdQ acylase activity; purified PvdQ acylase, fluorescence plate reader; inhibition, % at 10 µM; hit rate 0.063% among 340,000; AID 488965; in the data active means inhibition above about 30%, passing the limit was not always enough;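 further: 0% = vehicle neutral wells and 100% = reference inhibitor wells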
CHOP UPR activ = apoptotic UPR (CHOP) activation | CHO-CHOP luciferase reporter, luminescence; percent of tunicamycin response over DMSO baseline | activation, % at 10 µM | hit rate 0.34% among 330,000 | AID 449763;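 active means at 10 µM dose, activation of 40% or more, normalized to positive control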;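 further: 100% = tunicamycin at 10 µg/mL and 0% = DMSO alone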
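Assay system: CHO-CHOP cells, stable luciferase reporter of PERK-eIF2a-CHOP signalling / Buffer or medium: F12 plus 10% serum / Compound dosing: one dose, 10 µM in 0.5% DMSO / Times: 6 h compound treatment, 37 °C / Technique: luciferase luminescence / Read-out: % reporter activation, DMSO baseline versus tunicamycin full activation / Benchmarks: tunicamycin and DMSO controls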
CHOP inhibitor = inhibitors of CHOP induction in ER stress response. CHO-K1 CHOP-promoter luciferase, tunicamycin-induced, 15-18 h. inhibition, % at 10 µM. hit rate 3.8% among 220,000. AID 2732;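 active means compounds that reduced the stress-induced luciferase reporter signal by more than about 70% of percent inhibition, limit read from the data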;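 further: 0% = tunicamycin plus vehicle and 100% = wells without tunicamycin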
* = called active by the depositor; nt = no result shown.

SMILES	XBP1 UPR activ	PvdQ acylase	CHOP UPR activ	CHOP inhibitor
O=C(Nc1nnc(-c2ccc3c(c2)CCCC3)o1)c1ccc(Cl)cc1Cl	1.1	-14.5	-1.1	98.2*
CCOc1ccc(CN2CCN(C(=O)c3cccc4ccccc34)CC2)cc1	-3.5	9.4	4.0	nt
O=c1[nH]c(CSc2ncnc3sccc23)nc2cc(C(F)(F)F)ccc12	-2.7	-8.0	-1.5	88.7*
COC1=C(N)C(=O)c2nc(-c3nc(C(=O)O)c(C)c(-c4ccc(OC)c(OC)c4O)c3N)ccc2C1=O	-8.6	8.1	9.8	81.3*
COC(=O)c1cnc(N)s1	nt	-9.1	nt	nt
CCCc1cc2c(cc1NC(=O)c1ccc(Br)cc1)OCO2	7.8	2.5	0.6	82.5*
Cc1cccc(C)c1OCC(O)CN(Cc1ccccc1O)C1CCCCC1 (stereo not given)	-3.9	-1.4	-0.2	85.5*
Cc1nc(N2CCN(c3ccccc3)CC2)[nH]c(=O)c1CCC(C)C	0.7	9.1	3.3	15.4
Cc1cc(NC(=O)Nc2cccc(C(F)(F)F)c2)no1	-0.9	17.8	1.4	93.3*
CS(=O)(=O)N1CCCC(C(=O)Nc2ccc(F)c(F)c2)C1 (stereo not given)	-0.7	-16.7	-3.1	nt
NC(=O)C(c1ccc(Cl)cc1)c1ccc(Sc2ccc(Cl)cc2)nn1 (stereo not given)	-2.6	6.6	-1.2	82.9*
CC(C)[C@H]1COCCS(=O)(=O)N1Cc1ccccc1-c1cccc(Cl)c1	1.9	5.4	0.7	nt
O=c1cc(Nc2ccc3c(c2)OCO3)[nH]c(=O)n1-c1ccc(Br)cc1	-2.3	-1.7	2.3	76.6*
CCCN1C(=O)/C(=N\OCC(=O)Nc2ccc(C(C)C)cc2)c2ccccc21	-0.9	9.6	0.1	4.4
CCN(c1ccc(C(=O)CSc2nnc(C3CC3)n2C2CC2)cc1)S(C)(=O)=O	-1.0	-13.0	-0.4	nt
Cc1csc(NC(=O)CSc2nc3nc(C)cc(C)n3n2)n1	-2.9	7.2	-0.5	nt
FC(F)(F)c1ccc(N2CCN(c3ncnc4c3nnn4Cc3ccccc3)CC2)nc1	4.6	-15.6	2.4	90.6*
Cc1cc(C)c2c(=O)n(CC(=O)N3CCC(N4CCCCC4)CC3)sc2n1	-4.9	5.4	3.2	38.9
O=C(Cc1cccs1)NCc1cccc(F)c1	-1.7	-2.2	-1.2	11.2
O=C1N=c2ccccc2=C1c1c(O)[nH]c2c(C(F)(F)F)cccc12	-6.4	-1.1	3.9	nt
CC1CCc2c(C(=O)Oc3cccc(-n4cnnn4)c3)csc2C1 (stereo not given)	1.1	-10.0	-0.4	88.6*
O=C(c1ccc(COc2ccccc2Cl)o1)N1N=C(C(F)F)CC1(O)C(F)F (stereo not given)	-3.4	-8.3	0.0	74.7*
CNC(=S)N=Nc1c(O)[nH]c2ccc(C(C)C)cc12	nt	-0.6	nt	92.8*
Cc1ccc2oc(-c3ccc(C)c(NC(=O)Cc4cccs4)c3)nc2c1	-0.5	-4.7	2.7	32.8
COc1ccc(/C=C2\SC(=S)N(CCCC(=O)NNC(=O)c3ccccc3O)C2=O)cc1	-10.1	-11.2	-8.3	105.9*
SMILES	XBP1 UPR activ	PvdQ acylase	CHOP UPR activ	CHOP inhibitor
COc1ccccc1N1CCN(C2CCCN(C(=O)CCc3cnn(C)c3)C2)CC1 (stereo not given)	-4.5	1.6	-1.3	nt
CCCCNCC1C(Oc2ccc(Cl)cc2)C(=O)N1c1ccccc1C (stereo not given)	2.2	1.0	1.0	77.4*
CCOC(=O)C1(Cc2ccc(Cl)cc2)CCN(Cc2cnc(N)nc2)CC1	-2.4	-11.0	-0.7	16.4
CCCCN(C(=O)C(C)Oc1ccc(Br)cc1)c1c(N)n(CC(C)C)c(=O)[nH]c1=O (stereo not given)	-1.1	13.3	-0.3	nt
Cc1noc(C)c1C(=O)Nc1sc2c(c1C(N)=O)CCCCC2	-0.3	-13.6	3.7	91.3*
Cc1cc2ncn(/N=C/c3ccc(-c4ccccc4)o3)c2cc1C	0.6	-0.3	-0.1	77.4*
O=C(CNCC1CCCCC1)Nc1ccccc1N1CCCCC1	2.4	-9.8	0.2	78.7*
CSc1ccc(S(=O)(=O)N2CCC(C(=O)NCc3ccccn3)CC2)cc1	-1.4	-7.4	0.5	nt
O=C(NC1CCCCC1)c1cc(Cl)ccc1[N+](=O)[O-]	-1.6	61.6*	3.3	-5.7
CC1=NNC(=O)/C1=C\c1cn(-c2ccccc2)nc1-c1ccc(Cl)cc1	-6.3	0.7	-10.2	107.9*
O=C(CNC(=S)N(Cc1ccccc1)Cc1ccccc1F)NCc1ccc(Cl)cc1	nt	-13.5	nt	78.2*
O=C(c1cc2cc(F)ccc2[nH]1)N1CCC(Cc2ccccc2)CC1	4.3	-15.4	3.9	nt
COc1ccc(C(=O)Nc2ccc(S(=O)(=O)N3CCCCC3)cc2)cc1OC	-0.6	-10.7	-0.4	55.7
COc1cc2c(C(=O)N(C)c3ccc(F)cc3)cn(C)c(=O)c2cc1OC	-4.3	-8.4	-0.7	nt
Cc1[nH]c2ccccc2c1SCCN	-0.7	-9.4	-0.1	nt
Cc1ccc(NC(=O)Nc2cccc([N+](=O)[O-])c2)nc1	-0.3	-7.4	3.7	0.2
C=CCSC1=Nc2sccc2C2=NC(=O)CN12	-3.2	0.6	-0.6	-18.6
CC(=O)OCCNc1cc(Sc2nc3ccccc3[nH]2)c2nonc2c1[N+](=O)[O-]	nt	12.1	nt	107.3*
CC(C)C[C@H]1CN=C(Nc2ccccc2)N1CC1CCC1	-0.6	-8.9	-0.6	nt
COc1cc(/C=N/N=C(/N)c2nonc2N)cc(Br)c1OCc1cccc(C)c1	3.6	4.9	2.4	71.4*
CCCc1cc(-c2n[nH]c(=S)n2CC)cs1	-0.6	-8.3	-0.4	38.2
O=C(CCCOc1ccc(Cl)cc1Cl)N/N=C/c1ccccc1O	0.8	-6.4	0.1	84.9*
O=C(C1CCCN1S(=O)(=O)c1ccc(Cl)c(Cl)c1)N1CCOCC1 (stereo not given)	-0.5	-12.8	-1.2	-3.7
O=C(Cc1ccccc1)Nc1scc(-c2ccccc2)c1C(=O)N1CCOCC1	0.8	-2.4	1.2	1.8
CCC(C)S(=O)(=O)c1snnc1C (stereo not given)	-0.9	-6.0	-1.6	1.7
SMILES	XBP1 UPR activ	PvdQ acylase	CHOP UPR activ	CHOP inhibitor
O=CNn1cnc2c(oc3nc(-c4ccccc4)cc(-c4ccco4)c32)c1=O	7.3	-4.7	1.5	85.3*
CCCCC1CCC(C(=O)NCc2ccc3c(c2)OCO3)CC1 (stereo not given)	-1.0	12.0	-1.3	82.5*
CC(=O)Nc1ccc(NC(=O)C/C(C)=N/NC(=O)C(=O)Nc2ccc(C)c(Cl)c2)cc1	-5.3	-5.0	2.4	87.2*
CC(C)(C)N(Cc1ccccc1)C(=O)CN1C(=O)c2ccccc2S1(=O)=O	-2.7	-9.3	-0.9	nt
Cc1cc(Cl)c(OCCCSc2nc(C)cc(=O)[nH]2)c(Br)c1	-1.8	11.2	-0.6	85.5*
Cc1ccc(-c2nnc(N3CCC(C)CC3)c3ccccc23)cc1	8.1	1.3	2.4	84.3*
CC(=O)N(C(C)=O)N1C(=O)/C(=C/c2ccc(Cl)cc2)SC1=S	-0.2	-3.6	-0.9	91.4*
